From PubChem
The sample as a whole holds a higher share of hits than the screen did.
INS promoter act – TRM-6 insulin promoter activation | TRM-6 cells, insulin promoter eGFP reporter, imaging; plate-scaled: unstimulated 0, stimulated control 100 | activation, % at 2 µM | actives 0.81% (n = 130,000) | AID 1296;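 active = activation at 2 µM above a set limit, confirmed on inspection of the cell images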;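 also: share of cells whose green reporter signal exceeds an intensity cutoff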
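Material: Human fetal islet-derived TRM-6 cells with tamoxifen-inducible insulin promoter–eGFP reporter | Medium: Low-glucose (5.5 mM) medium with tamoxifen | Probe or stimulus: Tamoxifen inducer, 0.75 µM, in seeding medium | Schedule: Tamoxifen pre-incubation 15 h overnight, then compound exposure 48 h at 37 °C | Detection: High-content imaging of fixed cells with Hoechst nuclear stain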
The depositor's hits bear a star.

SMILES	INS promoter act
Cc1ccc(C(=O)NCC(=O)N/N=C/c2cccs2)cc1[N+](=O)[O-]	0
CCc1ccc(S(=O)(=O)NCc2csc(-c3cccnc3)n2)s1	857*
CCOC(=O)C1=C(Nc2ccccc2)CC(C)(O)C(C(=O)OCC)C1c1ccc(Cl)cc1 (centres undefined)	2
O=C(Nc1cccc(Cl)c1)/C(=C\c1cccnc1)NC(=O)c1ccco1	-67
CC(C)(C)c1ccc(C(=O)NCC(=O)OCC(=O)Nc2ccc3c(c2)OCCO3)cc1	0
COc1cc2c3nnc(-c4ccc(F)cc4)c-3cn(Cc3cccc(F)c3)c2cc1OC	809*
Cc1ccc(-c2cc(C(=O)N/N=C/c3c(C)nn(C)c3C)c3ccccc3n2)cc1C	5
CCCn1c(CN2CCCCC2CC)nc2c1c(=O)n(C)c(=O)n2C (centres undefined)	600*
N#Cc1c(NC(=S)NC(=O)c2ccccc2)sc2c1CCN(CCc1ccccc1)C2	270*
COc1ccc(NC(=O)CCc2nc3ccccc3[nH]2)cc1	0
O=C(Nc1ccccn1)c1ccc(S(=O)(=O)c2ccc(Cl)cc2)cc1	-3
O=C1C(=Cc2cccs2)C(=O)c2ccccc21	-7
O=C(Nc1cccc(-c2cnc3ccccc3n2)c1)c1cccc(NC(=O)c2ccco2)c1	7
COC(=O)c1cn(NC(=O)c2ccc([N+](=O)[O-])c(C)c2)c(=O)c2ccccc12	320*
O=C(CSc1nc2ccccc2c(=O)n1NC(=O)c1ccccc1)c1ccccc1	0
CCOc1ccc(N(Cc2ccccc2F)C2=NC3CS(=O)(=O)CC3S2)cc1 (centres undefined)	-73
Cc1cccc(-n2ncc3c(N4CCOCC4)ncnc32)c1	2
COc1ccc(-c2cnc(SCC(=O)Nc3ccc4c(c3)OCO4)n2Cc2ccco2)cc1	-6
CCN(CC)CCCN1C(=O)C(=O)/C(=C(/O)c2ccc3c(c2)OCCO3)C1c1ccco1 (centres undefined)	-6
CC(C(=O)O/N=C(\N)c1cccnc1)c1ccc([N+](=O)[O-])cc1 (centres undefined)	0
CCn1nnc(-c2ccccc2NC(=O)c2cnccn2)n1	271
O=C(CCNC(=O)OCc1ccccc1)NC1CCCCCC1	127
COC(=O)C1=C(C)C(c2cccs2)NC(=O)N1C (centres undefined)	-3
CCOC(=O)C1(CC2CC2)CCN(Cc2ccc(OC)cc2F)CC1	5
COc1ccc(N2CCN(C(=O)CSc3ncnc4c3cnn4-c3ccccc3C)CC2)cc1	-83
SMILES	INS promoter act
N=C1N(/N=C/c2ccccc2)C(=Nc2ccccc2)C(=S)N1c1ccccc1	276
Cc1cc(C(=O)N[C@H](c2ccccc2)[C@@]2(C)C[C@@H]2[C@@H](C)C(=O)Nc2ccc3ccccc3c2)n(C)n1	10
Cc1c(C(=O)Nc2ccc(-c3nnc4n3CCCCC4)cc2)oc2ccc(Br)cc12	-7
O=C1C(=O)N(CCN2CCOCC2)C(c2ccncc2)/C1=C(/O)c1ccc2c(c1)OCO2 (centres undefined)	4
CCOC(=O)C1CN(S(=O)(=O)c2ccc(C)cc2)CCN1S(=O)(=O)c1ccc(C)cc1 (centres undefined)	387
COc1ccc(N2CCN(C(=O)CN(c3ccccc3)S(=O)(=O)c3ccc(OC)cc3)CC2)cc1	80*
CCCCn1c(=O)c(CCC(=O)OCC(=O)NCc2ccc(OC)c(OC)c2)nc2ccccc21	-82
O=C(NCCc1ccccn1)C1CC(=O)N(Cc2ccccc2Cl)C1 (centres undefined)	131*
CC(=O)NC1=NN(C(C)=O)C(c2ccc(F)cc2)S1 (centres undefined)	-83
Cc1cc(NCC(C)C)n2ncnc2n1	5
Cc1noc(C)c1CSc1nc2sc(C)c(C)c2c(=O)n1C1CCCC1	8
O=C(c1cccn2c(=O)c3cc(Cl)ccc3nc12)N1CCN(Cc2ccc3c(c2)OCO3)CC1	-9
COc1ccc(CCNC(=O)C2CCN(S(=O)(=O)c3c(C)noc3C)CC2)cc1OC	-66
O=C1c2cccc3c(O)ccc(c23)C(=O)N1Cc1ccccc1	233*
Cc1ccc(/C(N)=N/OC(=O)COc2ccccc2Cl)cc1	8
CCc1[nH]nc(C(=O)N2CCCC(CCC(=O)N3CCN(c4ccccn4)CC3)C2)c1C (centres undefined)	0
COc1ccccc1-n1ccnc1SCC(=O)NCc1ccco1	4
CCOC(=O)N1CCN(C(=O)CSc2ccc(-c3ccccc3)nn2)CC1	3
O=C(CSc1ncn(-c2ccccc2)n1)Nc1nccs1	-8
CC(C)Cc1nc(N2CCN(C(=O)c3ccco3)CC2)c(C#N)c2c1CCC2	-8
CN1CCC(=NNC(=O)C(=O)Nc2ccccc2F)CC1	0
C=CCN1C=CC(=C/C=C(/C#N)C(=O)OCC)C=C1	163*
CCn1c(SCC(=O)N2CCCC(C)C2)nnc1-c1ccc(S(=O)(=O)N2CCN(C)CC2)cc1 (centres undefined)	81*
O=[N+]([O-])c1cc(S(=O)(=O)NC2=NCCCCC2)ccc1NCC1CCCCC1	9
CC(C)(C)c1[nH]nc2c1C(Cc1ccccc1)C(C#N)=C(N)O2 (centres undefined)	0
SMILES	INS promoter act
COc1cccc(-n2c(SCC(N)=O)nnc2-c2ccncc2)c1	-91
CCn1c(SC/C=C/c2ccccc2)nnc1-c1cccs1	191
CC(C)COc1cccc(C(=O)NC(=S)Nc2cccc(NC(=O)c3ccccc3Cl)c2)c1	0
CCOC(=O)c1c(-c2ccc(C)cc2)csc1NC(=O)C1CCCO1 (centres undefined)	-2
CCc1cccc(NC(=O)CCSCCC(=O)Nc2cccc(CC)c2)c1	90*
Fc1ccccc1/C=N/NC(=S)Nc1ccc(Cl)cc1Cl	114
O=C(CCCC(=O)NCC1CCCO1)NCC1CCCO1 (centres undefined)	256*
C/C(=N/NC(=O)c1cc(O)c(O)c(O)c1)c1ccc([N+](=O)[O-])cc1	-9
C=CCn1c(SCC(=O)Nc2ccc(C(=O)OC(C)C)cc2)nnc1-c1cccs1	0
COc1cccc(NC(=O)CCc2nc(-c3ccccc3F)no2)c1	0
Cc1ccc(S(=O)(=O)NC(=O)c2ccc(-c3ccc(-c4ccccc4)cc3)o2)c(C)c1	-67
O=[N+]([O-])c1ccc(NCCCNS(=O)(=O)c2ccccc2)cc1	-9
CC(Oc1ccc(C(=O)NCCc2ccccc2)cc1)C(=O)O (centres undefined)	0
CC(C)CN(CC(C)C)C(=O)C12CCC(C)(C(=O)O1)C2(C)C (centres undefined)	5
O=C(COC(=O)c1cccnc1Cl)c1ccc(F)cc1	426*
COC(=O)CCN(C(=O)c1ccc(OC(C)=O)cc1)c1ccccn1	76*
Cn1c(Cn2c(=O)sc3ccccc32)nnc1SCC(=O)Nc1ccccc1	12
O=C(O)CCCCCNC(=O)c1ccccc1	7
O=C(Nc1ccccc1[N+](=O)[O-])c1cccnc1Cl	-3
C=C1C(O)C[C@H]2C(=C)CCC3[C@H](OC(=O)[C@]3(O)CO)[C@@H]12 (some centres undefined)	275*
COc1ccc(S(=O)(=O)NCC(c2cccnc2)N2CCN(c3ccccc3OC)CC2)cc1C (centres undefined)	186*
COc1ccc(N2CCN(CCCNC(=O)Nc3ccccc3)CC2)cc1	229
CCN(CC)C(=O)C(=O)c1cccn1-c1c(Cl)cccc1C#N	7
Cc1ccc(-n2c(-c3cccc(C)c3)n[nH]c2=S)cc1	-7
Cc1ccccc1N1C(S)=C(C#N)C(=O)NC12CCCCC2	-3
CC(=O)CCn1cnc([N+](=O)[O-])n1	-7
CCOC(=O)N1CCC(NC(=O)c2cc(S(=O)(=O)N3CCCCC3)ccc2F)CC1	-3
CSCCC(NC(=O)c1ccc(C(C)(C)C)cc1)C(=O)O (centres undefined)	144
